Active and inactive are the calls of the source. How the calls were made is not given here. Bounds are passed on as bounds.

The test system of data set [1] is SARS-CoV-2. Description: Antiviral activity against SARS-CoV-2. The class given is functional, organism-based. Particulars: Severe acute respiratory syndrome coronavirus 2.
Data set [2] has as its system Severe acute respiratory syndrome coronavirus 2. As to the kind of experiment: Inhibition of SARS-CoV-2 Main protease using MCA-AVLQSGFR-Lys(Dnp)-Lys-NH2 as substrate at 5 uM preincubated for 10 mins followed by substrate addition and measured after 10 mins by FRET assay relative to control. As to conditions: time 20.0 min.
Data set [3] is described as follows: Inhibition of SARS-CoV-2 Main protease using MCA-AVLQSGFR-Lys(Dnp)-Lys-NH2 as substrate preincubated for 10 mins followed by substrate addition and measured after 10 mins by FRET assay. Further details: species or system Severe acute respiratory syndrome coronavirus 2. In short, it runs like this:
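Mpro (1.5 μM stock) was preincubated with purified compound for 10 min at 37 °C in Tris–HCl/NaCl, pH 7.3. FRET substrate was then added and fluorescence (ex 320/em 405) followed for 10 min. Inhibition was calculated from initial 60 s slopes versus control and blank wells. Compounds were tested at 0.1, 0.5, 1, 5 and 10 μM in three independent experiments, and IC50 was fitted.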

In data set [4] the test system is SARS-CoV-2. Description: Antiviral activity against SARS-CoV-2 infected in African green monkey Vero E6 cells pre-infected with cells for 1 hr followed by compound treatment and measured after 25 to 26 hrs by ELISPOT assay. The data set is classed as functional, organism-based. Particulars: Severe acute respiratory syndrome coronavirus 2, Vero C1008.
A short description of data set [5]: Metabolic stability in rat liver microsome assessed as parent compound remaining measured immediately in presence of NADPH by LC-MS/MS analysis. As to conditions: liver microsomes, read-out: Stability. The class given is ADME. An outline of the steps:
(§1)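 Microsomes (0.5 mg/mL) and 1 μM compound (final) in 100 mM phosphate buffer were prewarmed 5 min at 37 °C. Reactions were started with NADPH-regenerating solution; a no-NADPH control was run. Samples at 0, 5, 15, 30 and 60 min were quenched with cold MeOH:acetonitrile 1:1 containing labetalol/tolbutamide internal standards. Percent remaining is mean of n = 2. t1/2 came from the slope, and CLint was scaled with factor 1800.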

Data set [6] can be described thus: Metabolic stability in rat liver microsome assessed as parent compound remaining measured at 5 mins in presence of NADPH by LC-MS/MS analysis. As to conditions: liver microsomes, read-out: Stability. The class given is ADME. In short, it runs like this: as §1
Data set [7] is described as follows: Metabolic stability in rat liver microsome assessed as parent compound remaining measured at 15 mins in presence of NADPH by LC-MS/MS analysis. As to conditions: liver microsomes, read-out: Stability. The data set is classed as ADME. An outline of the steps:
as §1

Data set [8] in a line: Metabolic stability in rat liver microsome assessed as parent compound remaining measured at 30 mins in presence of NADPH by LC-MS/MS analysis. The class given is ADME. As to conditions: liver microsomes, read-out: Stability. In short, it runs like this: as §1
Data set [9] is described as follows: Metabolic stability in rat liver microsome assessed as parent compound remaining measured at 60 mins in presence of NADPH by LC-MS/MS analysis. The class given is ADME. Particulars: liver microsomes, read-out: Stability. In short, it runs like this:
as §1

Data set [10] is described as follows: Metabolic stability in rat liver microsome assessed as half life measured up to 60 mins in presence of NADPH by LC-MS/MS analysis. The data set is classed as ADME. Particulars: liver microsomes. An outline of the steps:
as §1

Data set [11] can be described thus: Metabolic stability in rat liver microsome assessed as intrinsic clearance measured up to 60 mins in presence of NADPH by LC-MS/MS analysis. The data set is classed as ADME. Particulars: liver microsomes. An outline of the steps:
as §1

Data set [12] in a line: Drug degradation in rat liver microsome measured within 15 mins in presence of NADPH by LC-MS/MS analysis. The data set is classed as ADME. As to conditions: liver microsomes, read-out: Drug degradation. In short, it runs like this: as §1
The nature of data set [13]: Cytotoxicity against African green monkey Vero E6 cells assessed as cell viability measured for 26 hrs by MTS assay. The data set is classed as toxicity, cell-based, Vero C1008. Particulars: chlorocebus sabaeus. An outline of the steps:
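Vero E6 cells were seeded at 1.7 × 10^4 per well in DMEM/10% FBS for 24 h. They were then exposed to compound in DMEM/5% FBS (final 1% DMSO) for 26 h at 37 °C, 5% CO2. MTS/PMS was added for 4 h and A490 read, minus media blank, normalised to DMSO wells. CC50 was fitted by four-parameter model with bottom fixed at zero, from ≥3 replicates.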

For `Cn1cnc(Cn2c(=O)[nH]/c(=N\c3cc4cn(C)nc4cc3Cl)n(Cc3cc(F)c(F)cc3F)c2=O)n1`, in the data set with SARS-CoV-2 [1], the EC50 came to 110 nM.
Take `O=C(c1cccnc1)N1CCN(c2ccc(Cl)c(Cl)c2)[C@H](c2cn(-c3ccc(CO)cc3)nn2)C1`: the inhibition result in data set [2] is “Active”. This compound also gave an IC50 in data set [3] of 1870 nM. This compound also showed an EC50 in the data set with SARS-CoV-2 [4] of 6990 nM. Further, the remaining at 0 min in data set [5] was determined as 100%. The remaining at 5 min in [6] was found to be 70.7%. In addition, the remaining at 0.25 h in data set [7] amounted to 36.5%. The remaining at 0.5 h in data set [8] is 13.3%. For the same compound, the remaining at 1 h in data set [9] turned out to be 5.1%. In addition, the half-life in [10] is 10.3 min. Also, the CLint scaled in data set [11] stood at 242 mL/min/kg.
Regarding `O=C(NCc1cccs1)[C@@H]1CN(C(=O)c2cccnc2)CCN1c1ccc(Cl)c(Cl)c1`, the inhibition result in data set [2] was “Active”. In [3], this compound gave an IC50 of 390 nM. In the data set on SARS-CoV-2 [4], this compound gave an EC50 of 1780 nM. Further, in data set [5], the remaining at 0 min amounted to 100%. In addition, the remaining at 5 min in data set [6] was determined as 22.7%. For the same compound, the remaining at 0.25 h in data set [7] worked out at 1.56%. In [8], the remaining at 0.5 h amounted to 0%. Besides, the remaining at 1 h in [9] worked out at 0%. For the same compound, the half-life in data set [10] was 2.51 min. The CLint scaled in [11] turned out to be 994 mL/min/kg. In [12], the metabolised at 0.25 h is 100%.
For the compound `O=C(c1cccnc1)N1CCN(c2ccc(Cl)c(Cl)c2)[C@H](c2cn(-c3ccc4c(c3)OCO4)nn2)C1`, the inhibition result in [2] was “Active”. Moreover, the IC50 in data set [3] was found to be 2230 nM. The compound further registered an EC50 in the data set on SARS-CoV-2 [4] of 6320 nM. The CC50 at 26 h in data set [13] was greater than 100000 nM.
Turning to `COc1ccc(-n2cc([C@@H]3CN(C(=O)c4cccnc4)CCN3c3ccc(Cl)c(Cl)c3)nn2)cc1`, the inhibition result in [2] was “Active”. This compound also returned an IC50 in data set [3] of 2090 nM. It took 7820 nM to reach a half-maximal effect in the data set on SARS-CoV-2 [4] (EC50).
With `Cc1cc(C)c(-n2cc([C@@H]3CN(C(=O)c4cccnc4)CCN3c3ccc(Cl)c(Cl)c3)nn2)c(C)c1`, the inhibition entry in data set [2] is “Active”. This compound showed an IC50 in data set [3] of 1850 nM. This compound also had an EC50 in the data set on SARS-CoV-2 [4] of 12300 nM.
For `O=C(O)Cc1ccccc1Nc1c(Cl)cccc1Cl` [DICLOFENAC], the half-life in data set [10] came out at 16.6 min. Besides, in [11], the CLint scaled turned out to be 150 mL/min/kg.
